Assay results taken from PMC11903327 (Clinical and Translational Science, 2025).
Converted amounts (≈) assume the structure as drawn. Like-named read-outs stand apart in the source and are kept apart here.

Tests used:
[1] = Phase 1 dose-escalation study, QD dosing; cited from earlier work
[2] = healthy Chinese subjects, fruquintinib 4 mg, cited from earlier work
[3] = ref Takeda data on file, cited from earlier work
[4] = assay type: in vivo, human
[5] = Clinical mass balance study with radiolabelled fruquintinib; assay type: in vivo, human; settings: single 5 mg dose in humans; inferred from metabolic profile
[6] = healthy subjects, cited from earlier work
[7] = assay type: in vivo, human; settings: for CL/F: arithmetic mean (SD)
Method in brief: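 Healthy nonsmoking adults aged 18–55, BMI 18–29 kg/m2. Randomized fed/fasted crossover: single 5 mg oral dose fasted or 30 min after a high-fat breakfast (~800–1000 kcal, 50% fat), with ≥14-day washout. Period 3: rabeprazole 40 mg QD with breakfast for 6 days, then fasted 1 h before dosing. Plasma sampled pre-dose to 168 h, LC-MS/MS (1.00–750 ng/mL). Noncompartmental PK; mixed-effects geometric LSM ratios, 90% CIs.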

[8] = Biopharmaceutical classification system; assay type: physicochemical; settings: based on low aqueous solubility and high in vitro permeability
pKa = assay type: physicochemical
[9] = In vitro aqueous solubility in buffer systems across pH 1 to 6.8; assay type: physicochemical; settings: 37 °C, thermodynamic from solid
[10] = test system: colorectal adenocarcinoma‐2 cell; settings: colorectal adenocarcinoma-2 cells; cited from earlier work
[11] = single oral radiolabeled fruquintinib 5 mg; cited from earlier work
[12] = clinical dose of 5 mg; cited from earlier work

CNC(=O)c1c(C)oc2cc(Oc3ncnc4cc(OC)c(OC)cc34)ccc12 [Fruquintinib]
maximum-tolerated dose [1]: 4 mg | effect of a high-fat meal on the PK of fruquintinib [2]: no clinically significant effect | least squares GMR (90% CI) for AUC0-inf ([2]; high-fat meal vs fasted): 97.2% (94.0%–100.4%) | least squares GMR (90% CI) for Cmax ([2]; high-fat meal vs fasted): 82.9% (76.7%–89.5%) | time stable in simulated gastric fluids ([3]; simulated gastric fluids): at least 1 h | time stable in simulated intestinal fluids ([3]; simulated intestinal fluids): at least 3 h | relation of AEs to fruquintinib ([4]; all five AEs): not related | severity of AEs ([4]; all five AEs): mild | subjects reporting AEs ([4]; four of 14 subjects, five AEs, all treatment periods): 29% | changes in chemistry, hematology, urinalysis and coagulation laboratory test results ([4]; over time during the study): no clinically significant changes | tolerability ([4]; with or without food or with rabeprazole): well tolerated | fraction of the dose absorbed [5]: > 85% | change in fruquintinib exposure ([6]; coadministration with a CYP3A inducer): decreased | change in fruquintinib AUC or Cmax ([6]; coadministration with a CYP3A inhibitor): no clinically meaningful change | time after dosing at which peak concentrations were achieved ([7]; fruquintinib 5 mg oral, under fed and fasted conditions): approximately 4 h | effects of food or rabeprazole on fruquintinib PK ([7]; healthy subjects, fruquintinib 5 mg): No clinically relevant effects | Tmax ([7]; human, plasma, oral): 0.5 h | Tmax ([7]; human, plasma, po, 5 mg): 4 h | CL/F ([7]; single oral fruquintinib 5 mg + rabeprazole 40 mg, fasted): 15.6 (4.59) mL/min | CL/F ([7]; single oral fruquintinib 5 mg, fasted (reference)): 17.1 (5.22) mL/min | CL/F ([7]; single oral fruquintinib 5 mg, fed (high-fat meal)): 16.3 (4.32) mL/min | Tmax ([7]; single oral fruquintinib 5 mg, fed (high-fat meal), median (minimum–maximum)): 4.00 (2.00–6.00) h | biopharmaceutical classification system (BCS) class [8]: class 2 | pKa (pKa): 2.78 | solubility at 48 h ([9]; pH 1, simulated gastric fluid): 130 µg/mL (≈ 330 µM) | solubility at 48 h ([9]; pH 4.5, aqueous buffer): 0.9 µg/mL (≈ 2.29 µM) | solubility at 48 h ([9]; pH 6.8, aqueous buffer): 0.9 µg/mL (≈ 2.29 µM) | apical-to-basolateral apparent permeability [10]: 30 ×10⁻⁶ cm/s | efflux ratio [10]: ~1 | dose recovered in feces [11]: 30% | unchanged fruquintinib in feces, of the administered dose [11]: 5.34% | unchanged fruquintinib in urine, of the administered dose [11]: 0.50%

CNC(=O)c1ccccc1Sc1ccc2c(/C=C/c3ccccn3)n[nH]c2c1 [axitinib]
DDI (based on AUC) when combined with rabeprazole [12]: no clinically meaningful DDI | food effect [12]: no clinically meaningful food effect
